The values that follow come from ChEMBL document CHEMBL1165919, “Synthesis, vasorelaxant activity and antihypertensive effect of benzo[d]imidazole derivatives” (Bioorg Med Chem, 2010).

Calls of active or inactive are those of the source. The rule behind the calls is not given here.

Test [1] relates to Aorta. Briefly: Vasorelaxant activity in Wistar rat endothelium-denuded thoracic aortic ring assessed as inhibition of noradrenaline-induced contraction treated after noradrenaline challenge measured after 60 mins. Format: functional, tissue-based. In short, it runs like this: (§1)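 Thoracic aorta came from male Wistar rats (250–350 g), cleaned and cut into 4–5 mm rings. Endothelium was rubbed off some rings with forceps and its absence confirmed by no relaxation to carbachol. Rings were washed every 30 min for 2 h, pre-contracted with noradrenaline (0.1), then given the test agent cumulatively. Concentration-response curves (n=5–6, mean ± SEM) were fitted nonlinearly to give EC50.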

Test [2] relates to Aorta. Briefly: Vasorelaxant activity in Wistar rat endothelium-intact thoracic aortic ring assessed as inhibition of noradrenaline-induced contraction treated after noradrenaline challenge measured after 60 mins. Format: functional, tissue-based. The conditions noted are these: 1 h. The essentials:
as §1

Test [3] deals with Rattus norvegicus. Kind of test: Antihypertensive activity in SHR rat assessed as moderate decrease in systolic blood pressure at 50 mg/kg, po after 6 hrs. The conditions noted are these: Artery.
Test [4] relates to Rattus norvegicus. Kind of test: Antihypertensive activity in SHR rat assessed as sustained decrease in systolic blood pressure at 100 mg/kg, po after 6 hrs. On the set-up: dose 100 mg/kg. As to conditions: Artery. Format: functional, organism-based.
For test [5], the system named is Rattus norvegicus. Briefly: Antihypertensive activity in SHR rat assessed as effect on heart rate at 100 mg/kg, po after 6 hrs. Format: functional, organism-based. On the set-up: dose 100 mg/kg.
In test [6] the test system is Rattus norvegicus. Briefly: Antihypertensive activity in SHR rat assessed as moderate decrease in systolic blood pressure at 50 mg/kg, po after 6 hrs. Format: functional, organism-based. More on the design: dose 50 mg/kg. As to conditions: Artery.
Test [7] concerns Rattus norvegicus. Kind of test: Antihypertensive activity in SHR rat assessed as effect on heart rate at 25 mg/kg, po after 6 hrs. Format: functional, organism-based. On the set-up: dose 25 mg/kg.
Test [8] has as its system Rattus norvegicus. Kind of test: Antihypertensive activity in po dosed SHR rat assessed as decrease in systolic blood pressure after 6 hrs. The conditions noted are these: Artery. Format: functional, organism-based.
Test [9] deals with Rattus norvegicus. Briefly: Antihypertensive activity in SHR rat assessed as effect on heart rate at 50 mg/kg, po after 6 hrs. Format: functional, organism-based. More on the design: dose 50 mg/kg.
The subject of test [10] is Aorta. Kind of test: Ratio of pimobendan EC50 to compound EC50 for vasorelaxant activity in pre-contracted Wistar rat endothelium-intact thoracic aortic ring. Format: functional.
Test [11] concerns Rattus norvegicus. Briefly: Antihypertensive activity in SHR rat assessed as decrease in systolic blood pressure at 25 mg/kg, po after 6 hrs. On the set-up: dose 25 mg/kg. The conditions noted are these: Artery. Format: functional, organism-based.
The mark [12] stands for this setting: Rattus norvegicus, Wistar, Aorta, 1 h.
Where [13] appears, read: Rattus norvegicus, Wistar, Aorta, 1 h, read-out: EC50.

What is called Emax is the maximal effect, on the per cent scale that the assay sets. As a reminder, the EC50 is the midpoint of the concentration-response curve. As for `CCOC(=O)C1=C(C)NC(C)=C(C(=O)OC)C1c1cccc([N+](=O)[O-])c1` (stereo not drawn) [NITRENDIPINE], in the test on Aorta [1] (setting [12]), the Emax was 98.9%. In addition, in the test with Aorta [1] (setting [13]), the EC50 worked out at 0.03 µM.

Regarding `FC(F)(F)c1ccc2[nH]c(-c3ccc4c(c3)OCO4)nc2c1`, the Emax with Aorta [1] (setting [12]) worked out at 99.6%; in the test on Aorta [2], 101%. For the same compound, the EC50 was 77.4 µM with Aorta [1] (setting [13]) and 38.5 µM in the test on Aorta [2].

As for `C[N+](C)(C)CCOC(N)=O.[Cl-]` [CARBACHOL], in the test with Aorta [1], the EC50 entry is listed as “Not Active” and the Emax result is “inactive”. Moreover, in the test with Aorta [2], the EC50 came out at 0.51 µM and the Emax came out at 106%.

In the case of `COc1cc(-c2nc3cc(C(F)(F)F)ccc3[nH]2)ccc1O`, the Emax came out at 97.7% in the test with Aorta [1] (setting [12]) and 99.5% with Aorta [2]. In addition, the EC50 in the test with Aorta [1] (setting [13]) came to 140 µM; in the test with Aorta [2], 34.8 µM.

Consider `C[C@H](CS)C(=O)N1CCC[C@H]1C(=O)O`, for which the outcome in the test with Rattus norvegicus [3] was Active.

As to `COc1ccc(-c2nc3cc(C4=NNC(=O)CC4C)ccc3[nH]2)cc1` (stereo not drawn) [PIMOBENDAN], in the test on Aorta [2], the EC50 was 4.67 µM and the Emax came out at 93.2%.

Turning to `COc1ccc(-c2nc3cc([N+](=O)[O-])ccc3[nH]2)cc1OC`, the results for the Emax in the test with Aorta [1] (setting [12]) and in the test on Aorta [2] were 36.3% and 75%, respectively. Besides, the EC50 in the test with Aorta [1] (setting [13]) stood at 302 µM; with Aorta [2] it was 2.5 µM.

In the case of `CN(C)c1ccc(-c2nc3cc(C(F)(F)F)ccc3[nH]2)cc1`, the values for the Emax with Aorta [1] (setting [12]) and in the test with Aorta [2] were 30.9% and 63.2%, respectively. The concentration for a half-maximal effect (EC50) with Aorta [1] (setting [13]) and with Aorta [2] was 550 µM each time.

`CCOc1ccccc1-c1nc2cc([N+](=O)[O-])ccc2[nH]1`: the Emax in the test with Aorta [1] (setting [12]) amounted to 46.4%; in the test on Aorta [2], 84.8%. Besides, the EC50 in the test on Aorta [1] (setting [13]) was found to be 15 µM; with Aorta [2], 3.71 µM.

Regarding `CCOc1ccccc1-c1nc2cc(C(F)(F)F)ccc2[nH]1`, the values for the Emax with Aorta [1] (setting [12]) and in the test with Aorta [2] were 19.8% and 91%, respectively. Moreover, the EC50 in the test with Aorta [1] (setting [13]) stood at 549 µM; in the test with Aorta [2], 548 µM.

For `COc1cc(-c2nc3cc([N+](=O)[O-])ccc3[nH]2)ccc1O`, the Emax in the test on Aorta [1] (setting [12]) stood at 55.2%; with Aorta [2], 91.7%. The EC50 amounted to 19.5 µM in the test with Aorta [1] (setting [13]) and 1.81 µM with Aorta [2]. Further, the outcome with Rattus norvegicus [4], in the test on Rattus norvegicus [6] and with Rattus norvegicus [3] was Active. Moreover, the outcome in the test with Rattus norvegicus [5], with Rattus norvegicus [7], in the test with Rattus norvegicus [9] and with Rattus norvegicus [11] was inactive. The Activity entry with Rattus norvegicus [8] is “Dose-dependent effect”. Further, in the test on Aorta [10], the “Ratio EC50” value was 2.5.

With `Oc1ccc(-c2nc3cc(C(F)(F)F)ccc3[nH]2)cc1`, the maximal response (Emax) in the test with Aorta [1] (setting [12]) was 37%; with Aorta [2] it was 51.1%. The EC50 with Aorta [1] (setting [13]) and with Aorta [2] was 219 µM each time.

On to `FC(F)(F)c1ccc2[nH]c(-c3ccccc3)nc2c1`, for which the figures for the Emax in the test with Aorta [1] (setting [12]) and in the test with Aorta [2] were 75.6% and 91.2%, respectively. Moreover, the values for the EC50 with Aorta [1] (setting [13]) and in the test with Aorta [2] were 468 µM and 369 µM, respectively.

Take `COc1ccc(-c2nc3cc([N+](=O)[O-])ccc3[nH]2)c(OC)c1OC`: the Emax in the test on Aorta [1] (setting [12]) came out at 58.9%; in the test on Aorta [2], 90%. Further, the figures for the EC50 in the test with Aorta [1] (setting [13]) and in the test on Aorta [2] were 43.6 µM and 3.23 µM, respectively.

Consider `O=[N+]([O-])c1ccc2[nH]c(-c3ccccc3)nc2c1`, for which the Emax in the test with Aorta [1] (setting [12]) is 60.5%; with Aorta [2], 73.8%. Further, the EC50 in the test with Aorta [1] (setting [13]) turned out to be 35.1 µM; in the test with Aorta [2], 4.93 µM.

Consider `CCCOc1ccc(-c2nc3cc(C(F)(F)F)ccc3[nH]2)cc1`, for which the results for the Emax with Aorta [1] (setting [12]) and in the test on Aorta [2] were 19% and 51%, respectively. The EC50 with Aorta [1] (setting [13]) and with Aorta [2] was 524 µM each time.

With `COc1ccccc1-c1nc2cc(C(F)(F)F)ccc2[nH]1`, the figures for the Emax with Aorta [1] (setting [12]) and in the test on Aorta [2] were 45.7% and 75.1%, respectively. The EC50 in the test with Aorta [1] (setting [13]) is 575 µM; with Aorta [2], 210 µM.

On to `CC(C)Oc1ccccc1-c1nc2cc([N+](=O)[O-])ccc2[nH]1`, for which the results for the Emax with Aorta [1] (setting [12]) and in the test on Aorta [2] were 31.7% and 80.7%, respectively. Also, the EC50 with Aorta [1] (setting [13]) was found to be 14.1 µM; in the test on Aorta [2], 4.89 µM.

`O=[N+]([O-])c1ccccc1-c1nc2cc(C(F)(F)F)ccc2[nH]1`: the Emax with Aorta [1] (setting [12]) amounted to 85.3%; in the test on Aorta [2] it was 93.2%. In addition, the EC50 with Aorta [1] (setting [13]) was determined as 15 µM; with Aorta [2] it was 3.18 µM.
